From PubChem BioAssay
Hits are enriched below; roughly 3.7% of the tested compounds scored in any of these assays.
KCNQ1 pot: human KCNQ1 channel potentiation or activation; CHO-K1 KCNQ1, thallium flux FluxOR fluorescence; stronger effect = higher value; AID 2648; hit rate 0.35% among 310,000; P51787; B-score at 10 µM;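 active = fluorescence ratio B-score, a plate-corrected score, at least three library SD, with initial intensity B-score within 5 SD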
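Assay system: CHO-K1 cells stably expressing KCNQ1; Medium: assay buffer with matched DMSO; Also added: K+/Tl+ depolarizing stimulus; Dosing: single dose; Timing: dye 90 min, compound 20 min, room temperature; Measured by: kinetic FluxOR thallium fluorescence, 10-s 1-Hz baseline, 110-s post-stimulus read; Read-out: peak-minus-minimum fluorescence over initial fluorescence, negative-control normalized, B-scored.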
KCNK9 inh: human KCNK9 channel inhibition; Q9NPC2; HEK293 KCNK9, FluxOR thallium flux fluorescence; stronger effect = lower value; B-score at 10 µM; hit rate 1.2% among 310,000;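 active = ratio B-score over 3 SD below the library mean, with starting fluorescence within 5 SD of its mean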;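 also: negative B-score means less thallium flux so channel inhibition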
KCNQ1 inh: blocks the human KCNQ1 potassium channel | P51787 | CHO-K1 KCNQ1, FluxOR thallium flux fluorescence; stronger effect = higher value | B-score at 10 µM | hit rate 1.3% among 310,000 | AID 2642;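 active = compounds whose thallium flux B-score, printed positive for inhibition, exceeds three library SD while starting fluorescence stays within three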;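 also: channel opened by potassium depolarization with thallium stimulus after 20 min compound exposure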
hERG rescue: compounds protecting human hERG from proarrhythmic drug block | Q12809 | AID 1511 | CHO-hERG, FluxOR thallium flux, dofetilide IC70 present | hit rate 0.51% among 310,000 | activation (rescue from dofetilide block), less the hit threshold, % at 10 µM;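 active = activation above the mean of controls blocked by dofetilide plus 5 SD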;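 also: thallium influx through hERG after potassium depolarization seen as dye fluorescence rise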
KCNK3 block: human KCNK3 channel inhibition, primary screen; O14649; CHO-KCNK3 thallium flux, FluxOR fluorescence; stronger effect = lower value; B-score at 10 µM; hit rate 0.84% among 340,000;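 active = B-score under library mean minus 4 SD, starting fluorescence ratio at most library mean plus 5 SD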;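 also: more negative B-score means stronger inhibition of thallium flux through KCNK3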
Target sequence (O14649 whole entry, looked up): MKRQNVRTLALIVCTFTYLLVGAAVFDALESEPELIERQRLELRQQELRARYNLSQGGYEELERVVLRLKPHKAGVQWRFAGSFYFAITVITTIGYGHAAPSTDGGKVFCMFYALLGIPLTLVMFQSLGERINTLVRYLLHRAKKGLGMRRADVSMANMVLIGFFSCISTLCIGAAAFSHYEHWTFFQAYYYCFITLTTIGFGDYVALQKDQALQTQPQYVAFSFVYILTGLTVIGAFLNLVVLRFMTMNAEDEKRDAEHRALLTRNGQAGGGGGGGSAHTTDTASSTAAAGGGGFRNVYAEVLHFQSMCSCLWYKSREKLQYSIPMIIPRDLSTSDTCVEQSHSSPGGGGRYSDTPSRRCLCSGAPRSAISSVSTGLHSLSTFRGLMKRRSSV
Kir21 block: inhibitors of mouse Kir2.1 inward-rectifier potassium channel; B-score at 10 µM; hit rate 0.85% among 310,000; HEK293-Kir2.1, FluxOR thallium flux fluorescence; stronger effect = lower value;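 active = fluorescence ratio B-score at or below minus 3 SD of library scores, with starting-brightness B-score within 2 SD, cut at about -4.2 in these data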;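 also: channel flux triggered by added potassium and thallium sulfate stimulus; B-score of peak minus minimum fluorescence over baseline after thallium stimulus; more negative B-score means stronger Kir2.1 block with less thallium influx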
* marks the source's active call; other numbers are inactive results; i = inactive; . = not tested or not shown.

SMILES	KCNQ1 pot	KCNK9 inh	KCNQ1 inh	hERG rescue	KCNK3 block	Kir21 block
Cc1ccc(CCNC(=O)C2CCN(S(=O)(=O)c3ccc4c(c3)oc(=O)n4C)CC2)cc1	i	i	i	-1.9	i	0.41
Cc1ccc(C(=O)c2coc3ccc(O)c(CN4CCN(C)CC4)c23)cc1	i	i	i	-13.9	i	-4.64*
COc1cc(NC(=O)CSc2ncnc3sc4c(c23)CCC(C)C4)c(C(=O)O)cc1OC (centres undefined)	39*	i	i	50.7*	i	-0.06
O=C1/C(=C/c2ccccc2)SC(=S)N1N1C(=O)C2CC2C1=O (centres undefined)	i	i	i	-4.0	i	-0.36
Cc1ccc(NC(=O)COC(=O)Cn2ccc(=O)[nH]c2=O)cc1C	.	.	.	.	i	.
COc1ccc(/C=C2\SC(=O)NC2=S)cc1OC	12*	i	i	5.7*	i	-1.07
Cc1ccccc1OCCNc1cc(N2CCNCC2)ccc1[N+](=O)[O-]	i	i	i	-22.6	.	-8.09*
CNC(=O)NCC12CC3CC(CC(C3)C1)C2	i	i	i	5.1*	i	-1.85
CCOC(=O)c1sc(NC(=O)CSc2n[nH]c(-c3ccccc3)n2)c(C#N)c1C	i	i	i	-18.9	i	0.22
Cc1cc(S(=O)(=O)N2CCOCC2)ccc1OCC(=O)NCc1ccco1	i	i	i	6.7*	i	-0.07
Cc1ccccc1C(=O)N1CCC(n2nccc2NC(=O)CCOc2ccccc2)CC1	i	i	i	-3.0	i	-1.13
O=C(Nc1ccccc1C(=O)O)c1cccc(NC(=O)c2ccco2)c1	i	i	i	5.3*	i	-0.05
O=C(Cc1coc2cc3c(cc12)CCC3)NCC1(N2CCCCC2)CCCCC1	i	i	i	-4.2	i	-4.66*
C/C=C/c1ccc(OCCN2CCc3ccccc3C2)c(OC)c1	i	i	i	-17.5	i	-11.2*
CCOc1ccc2ccccc2c1/C=N/NC(=O)CNC(=O)Cc1ccccc1	i	i	i	-3.3	i	0.43
CCOc1ccc(NC(=S)NS(=O)(=O)c2cc(Br)ccc2OCC)cc1	i	i	i	7.1*	i	0.25
CC1S/C(=N/N=C/c2ccco2)N(Cc2ccccc2)C1=O (centres undefined)	i	i	i	-5.9	i	0.02
Cc1sc2ncnc(SCC(=O)NC(=O)c3cccn3C)c2c1C	11*	i	i	1.3	i	0.19
CCOC(=O)c1c(NC(=S)Nc2ccc(OC)cc2)sc2c1CCC2	i	i	i	-16.7	i	0.67
CS(=O)(=O)N1CCC(C(=O)Nc2cccc(Cl)c2Cl)CC1	i	i	i	-12.4	i	-0.29
COc1ccc(C(=O)n2nc(C)cc2Nc2ccccc2)cc1	i	-7.38*	i	-4.4	i	0.48
COc1ccc(CCNC(=O)CSc2ccc3ccccc3c2)cc1OC	i	i	i	-6.7	i	-6.87*
CC(C)Cn1nc(NC(=O)c2cccs2)c2cc3ccccc3nc21	i	-7*	i	-8.2	i	0.62
O=C1NC2(CCCCC2)C(=O)N1CC(=O)N(Cc1ccccc1)c1ccccc1	i	i	i	-14.2	i	-0.05
CC(c1ccccc1)C1CC(=O)N(c2ccccc2)C1=O (centres undefined)	i	i	i	-4.3	i	-0.65
SMILES	KCNQ1 pot	KCNK9 inh	KCNQ1 inh	hERG rescue	KCNK3 block	Kir21 block
COCCN(C(=O)COC(=O)CCOc1cccc(C)c1)c1c(N)n(Cc2ccccc2)c(=O)[nH]c1=O	i	i	i	-6.1	i	0.03
COc1ccc(NC(=O)CC23CC4CC(C2)CC(n2nnc(C)n2)(C4)C3)cc1	i	i	i	-12.5	i	-1.09
C=C[C@@]1(C)CC(=O)[C@]2(O)[C@@]3(C)[C@@H](O)CCC(C)(C)[C@@H]3[C@H](O)[C@H](OC(C)=O)[C@@]2(C)O1	12*	i	i	-13.5	i	0.06
C/C(=N\n1c(C)nc2ccccc2c1=O)c1ccc(C)o1	i	i	i	-5.0	i	0.17
COC(=O)c1ccc(COC(=O)c2ccc(C)c(S(=O)(=O)N3CCCCC3)c2)cc1	.	.	.	.	-9.17*	.
CCc1ccc(OCCOCC(O)CN2CCN(Cc3ccc(Cl)cc3)CC2)cc1 (centres undefined)	i	i	i	-14.2	i	-9.06*
CCN(CC(=O)Nc1ccc(NC(C)=O)cc1)C(=O)COc1ccccc1Cc1ccccc1	i	i	i	-11.4	i	-1.28
CN(C)CCCN(C(=O)c1ccc([N+](=O)[O-])s1)c1nc2cc3c(cc2s1)OCCO3	i	i	i	-17.2	i	0.25
Clc1ccc(C(c2ccccc2Cl)C(Cl)Cl)cc1 (centres undefined)	.	.	.	.	-8.93*	.
C=CCn1c(=S)[nH]c2scc(-c3ccc(C)o3)c2c1=O	99*	i	i	63.7*	i	0.81
Cc1ccc(-c2ccc(/C=C(\C#N)C(N)=S)n2C)cc1	i	i	6*	-14.2	i	-0.74
Cc1noc(C)c1/C=N/Nc1ccccn1	i	i	i	6.4*	i	-0.25
COc1ccccc1OCCCCN1CCC(C)CC1	i	i	i	-7.9	i	-0.01
CC(C)(O)C(=O)NNC(=S)Nc1ccc(F)c(Cl)c1	i	i	i	-16.8	i	0.42
CC(NC(=O)C(=O)NCCC1=CCCCC1)c1ccccc1 (centres undefined)	i	i	i	-3.1	i	-0.11
CC(C)(C)c1ccc(-c2cn(-c3ccc(Br)cc3)c3[n+]2CCCS3)cc1	i	i	7*	-31.0	i	-1.31
Cc1ccc(N2CC(NC(=O)C3CC3)CC2=O)cc1 (centres undefined)	i	i	i	-9.2	i	0.85
O=C(COC(=O)C1=COCCO1)NC(=O)c1ccc(OC(F)F)cc1	i	i	i	-12.1	i	0.36
Cc1cc(C(=O)CSc2nc3ccc(Cl)cc3[nH]2)c(C)n1C	i	i	i	-15.9	i	-0.72
COc1ccc(-c2cccc(CCC(=O)N3CCN(c4cc(C)ccc4C)CC3)c2)cc1	.	.	.	.	i	.
COC(=O)c1ccccc1NC(=O)CSc1n[nH]c(-c2ccco2)n1	i	i	i	-4.1	i	-2.2
